ChEMBL document CHEMBL2440113, “Synthesis, radiofluorination, and in vivo evaluation of novel fluorinated and iodinated radiotracers for PET imaging and targeted radionuclide therapy of melanoma” (J Med Chem, 2013)

How the values were obtained:
Heart [1] = assay: Biodistribution in heart of C57BL/6J mouse harboring mouse B16-Bl6 cells at 9 to 12 MBq, iv after 3 hrs by PET analysis; type: ADME, organism-based; details: in vivo
Outline: (§1)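 Ex vivo dissection in B16Bl6-bearing C57BL/6J mice (3x10⁵ cells s.c. right shoulder), done at day 10 or 14 after implantation. The ¹⁸F tracer was given i.v. at 9-12 MBq. Mice were killed by CO₂ at 1, 2 or 3 h. Tumor, organs and tissues were excised, weighed and gamma-counted, then decay-corrected and expressed as %ID/g. n=3-6 per group; mean ± SD.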

Kidney = assay: Biodistribution in kidney of C57BL/6J mouse harboring mouse B16-Bl6 cells at 9 to 12 MBq, iv after 3 hrs by PET analysis; type: ADME, organism-based; details: in vivo; outline: as §1
Mus musculus [2] = assay: Biodistribution in cecum of C57BL/6J mouse harboring mouse B16-Bl6 cells at 9 to 12 MBq, iv after 3 hrs by PET analysis; type: ADME, organism-based, Caecum; details: in vivo; outline: as §1
Mus musculus [3] = assay: Biodistribution in small intestine of C57BL/6J mouse harboring mouse B16-Bl6 cells at 9 to 12 MBq, iv after 3 hrs by PET analysis; type: ADME, organism-based; details: in vivo; outline: as §1
Stomach [4] = assay: Biodistribution in stomach of C57BL/6J mouse harboring mouse B16-Bl6 cells at 9 to 12 MBq, iv after 3 hrs by PET analysis; type: ADME, organism-based; details: in vivo
Outline: (§2)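 Ex vivo biodistribution. C57BL/6J mice bearing subcutaneous B16Bl6 tumours (3x10⁵ cells, shoulder), day 10 or 14, received [18F]tracer iv (9-12 MBq). They were killed by CO₂ at 1, 2 or 3 h. Tumours and organs were excised, weighed and gamma-counted. Results are decay-corrected % ID/g; ratios are tumour over tissue. n=3-6 per group; mean ± SD.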

Blood = assay: Biodistribution in blood of C57BL/6J mouse harboring mouse B16-Bl6 cells at 9 to 12 MBq, iv after 3 hrs by PET analysis; type: ADME, organism-based; details: in vivo; outline: as §1
Muscle tissue [5] = assay: Biodistribution in muscle of C57BL/6J mouse harboring mouse B16-Bl6 cells at 9 to 12 MBq, iv after 3 hrs by PET analysis; type: ADME, organism-based; details: in vivo; outline: as §1
Spleen [6] = assay: Biodistribution in spleen of C57BL/6J mouse harboring mouse B16-Bl6 cells at 9 to 12 MBq, iv after 2 hrs by PET analysis; type: ADME, organism-based; details: in vivo; outline: as §1
Mus musculus [7] = assay: Biodistribution in colon and feces of C57BL/6J mouse harboring mouse B16-Bl6 cells at 9 to 12 MBq, iv after 2 hrs by PET analysis; type: ADME, organism-based; details: in vivo; outline: as §1
Mus musculus [8] = assay: Biodistribution in small intestine of C57BL/6J mouse harboring mouse B16-Bl6 cells at 9 to 12 MBq, iv after 2 hrs by PET analysis; type: ADME, organism-based; details: in vivo; outline: as §1
Stomach [9] = assay: Biodistribution in stomach of C57BL/6J mouse harboring mouse B16-Bl6 cells at 9 to 12 MBq, iv after 2 hrs by PET analysis; type: ADME, organism-based; details: in vivo; outline: as §1
Bone [10] = assay: Biodistribution in bones of C57BL/6J mouse harboring mouse B16-Bl6 cells at 9 to 12 MBq, iv after 2 hrs by PET analysis; type: ADME, organism-based, Bone element; details: in vivo; outline: as §1
Nucleic Acid = assay: Ratio of drug level in tumor to bone in C57BL/6J mouse harboring mouse B16-Bl6 cells at 9 to 12 MBq, iv after 1 hr by PET analysis; type: ADME, organism-based; details: in vivo; outline: as §2
Brain = assay: Biodistribution in brain of C57BL/6J mouse harboring mouse B16-Bl6 cells at 9 to 12 MBq, iv after 1 hr by PET analysis; type: ADME, organism-based; details: in vivo; outline: as §1
Heart [11] = assay: Biodistribution in heart of C57BL/6J mouse harboring mouse B16-Bl6 cells at 9 to 12 MBq, iv after 1 hr by PET analysis; type: ADME, organism-based; details: in vivo; outline: as §1
Spleen [12] = assay: Biodistribution in spleen of C57BL/6J mouse harboring mouse B16-Bl6 cells at 9 to 12 MBq, iv after 1 hr by PET analysis; type: ADME, organism-based; details: in vivo; outline: as §1
Mus musculus [13] = assay: Biodistribution in cecum of C57BL/6J mouse harboring mouse B16-Bl6 cells at 9 to 12 MBq, iv after 1 hr by PET analysis; type: ADME, organism-based, Caecum; details: in vivo; outline: as §1
Mus musculus [14] = assay: Biodistribution in colon and feces of C57BL/6J mouse harboring mouse B16-Bl6 cells at 9 to 12 MBq, iv after 1 hr by PET analysis; type: ADME, organism-based; details: in vivo; outline: as §1
Bone [15] = assay: Biodistribution in bones of C57BL/6J mouse harboring mouse B16-Bl6 cells at 9 to 12 MBq, iv after 1 hr by PET analysis; type: ADME, organism-based, Bone element; details: in vivo; outline: as §1
Muscle tissue [16] = assay: Biodistribution in muscle of C57BL/6J mouse harboring mouse B16-Bl6 cells at 9 to 12 MBq, iv after 1 hr by PET analysis; type: ADME, organism-based; details: in vivo; outline: as §1
[17] = Ratio of drug level in tumor to muscle in C57BL/6J mouse harboring mouse B16-Bl6 cells at 8 to 12 MBq, iv after 1 hr by PET analysis; type: ADME, organism-based; details: in vivo
Outline: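 Static whole-body PET at 1 h after tail-vein injection of [18F]tracer (9-12 MBq/0.15 mL) in C57BL/6J mice carrying subcutaneous B16Bl6 shoulder tumours (3x10⁵ cells), imaged day 10 or 14. Mice under ketamine/xylazine ip. 25 min acquisition, OSEM reconstruction. ROI % ID/g = counts/g/min ÷ injected dose; ratios = tumour % ID/g ÷ organ % ID/g. n=2-8; mean ± SD.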

Bone [18] = assay: Biodistribution in bone of C57BL/6J mouse harboring mouse B16-Bl6 cells at 8 to 12 MBq, iv after 1 hr by PET analysis; type: ADME, organism-based, Bone element; details: in vivo
Outline: (§3)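 C57BL/6J mice were inoculated s.c. on the right shoulder with 3x10⁵ B16Bl6 cells in PBS under isoflurane, and imaged at day 10 or 14 (tumor volume 431.8 ± 154.3 mm³). The ¹⁸F tracer was given i.v. via tail vein, 8-12 MBq (methods: 9-12 MBq/0.15 mL). Under ketamine/xylazine i.p., a 25-min whole-body static PET scan ran at 1 h. ROI %ID/g = counts/g/min ÷ injected dose. n=2-8; mean ± SD.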

Mus musculus [19] = assay: Biodistribution in eye of C57BL/6J mouse harboring mouse B16-Bl6 cells at 8 to 12 MBq, iv after 1 hr by PET analysis; type: ADME, organism-based; details: in vivo; outline: as §3
Mus musculus [20] = assay: Ratio of drug level in tumor to bone in C57BL/6J mouse harboring mouse B16-Bl6 cells at 9 to 12 MBq, iv after 3 hrs by PET analysis; details: in vivo
Mus musculus [21] = assay: Ratio of drug level in tumor to bone in C57BL/6J mouse harboring mouse B16-Bl6 cells at 9 to 12 MBq, iv after 2 hrs by PET analysis; details: in vivo
Mus musculus [22] = assay: Ratio of drug level in tumor to blood in C57BL/6J mouse harboring mouse B16-Bl6 cells at 9 to 12 MBq, iv after 2 hrs by PET analysis; details: tumour
Mus musculus [23] = assay: Ratio of drug level in tumor to muscle in C57BL/6J mouse harboring mouse B16-Bl6 cells at 9 to 12 MBq, iv after 2 hrs by PET analysis; details: in vivo

| Compound | Drug uptake (Heart [1]) [% ID/g] | Drug uptake (Kidney) [% ID/g] | Drug uptake (Mus musculus [2]) [% ID/g] | Drug uptake (Mus musculus [3]) [% ID/g] | Drug uptake (Stomach [4]) [% ID/g] | Drug uptake (Blood) [% ID/g] | Drug uptake (Muscle tissue [5]) [% ID/g] | Drug uptake (Spleen [6]) [% ID/g] | Drug uptake (Mus musculus [7]) [% ID/g] | Drug uptake (Mus musculus [8]) [% ID/g] | Drug uptake (Stomach [9]) [% ID/g] | Drug uptake (Bone [10]) [% ID/g] | Ratio (Nucleic Acid) | Drug uptake (Brain) [% ID/g] | Drug uptake (Heart [11]) [% ID/g] | Drug uptake (Spleen [12]) [% ID/g] | Drug uptake (Mus musculus [13]) [% ID/g] | Drug uptake (Mus musculus [14]) [% ID/g] | Drug uptake (Bone [15]) [% ID/g] | Drug uptake (Muscle tissue [16]) [% ID/g] | further results |
| --- | --- | --- | --- | --- | --- | --- | --- | --- | --- | --- | --- | --- | --- | --- | --- | --- | --- | --- | --- | --- | --- |
| CCN(CCNC(=O)c1cnc2cc(I)ccc2n1)CCOCCOCCOCC[18F] | 2.32 | 2.19 | 10.79 | 3.91 | 2.81 | 0.8 | 0.81 | 2.88 | 6.05 | 4.28 | 2.48 | 1.96 | 10.11 | 1.82 | 2.72 | 3.72 | 7.27 | 7.17 | 1.4 | 1.17 | Ratio [17]: 11.04; Drug uptake (Bone [18]): 1.98 % ID/g; Drug uptake (Mus musculus [19]): 10.5 % ID/g; Ratio (Mus musculus [20]): 3.7; Ratio (Mus musculus [21]): 7.13; Ratio (Mus musculus [22]): 12.19; Ratio (Mus musculus [23]): 14.46 |
| CCN(CCNC(=O)c1cnc2cc(I)ccc2n1)CCOCCOCCOCCOCCOCCOCCOCC[18F] | 3 | 2.6 | 29.31 | 18.62 | 5.39 | 0.99 | 1.11 | 2.38 | 8.14 | 19.51 | 7.35 | 2.13 | 5.35 | 1.03 | 1.58 | 2.35 | 6.37 | 7.39 | 1.82 | 1.07 | Ratio [17]: 6.62; Drug uptake (Bone [18]): 2.48 % ID/g; Drug uptake (Mus musculus [19]): 5.53 % ID/g; Ratio (Mus musculus [20]): 2.16; Ratio (Mus musculus [21]): 2.75; Ratio (Mus musculus [22]): 4.01; Ratio (Mus musculus [23]): 5.75 |
